Source: ChEMBL document CHEMBL3046448, “Design and syntheses of novel phthalazin-1(2H)-one derivatives as acetohydroxyacid synthase inhibitors” (J Agric Food Chem, 2006)

Key:
Chenopodium album [1] = experiment: Herbicidal activity against Chenopodium album assessed as growth inhibition at 150 g ai/ha applied as post-emergence treatment under green house conditions measured 15 days post compound treatment; assay type: functional; conditions: 360 h, read-out: GI
Summary of the method: (§1)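 Post-emergence spray on pot-grown dicot weeds at the two-leaf stage in a greenhouse. Clay soil: pH 6.5, 1.6% organic matter, 37.3% clay, CEC 12.1 cmol/kg. Formulation: 100 g/L DMF/TW-80 emulsified concentrate, water-diluted to 150 g ai/ha. Untreated and DMF solvent controls. Visual inhibition rating at 15 days: ++ >80%, + 50-80%, − <50%.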

Digitaria sanguinalis [2] = experiment: Herbicidal activity against Digitaria sanguinalis (hairy crabgrass) assessed as growth inhibition at 150 g ai/ha applied as pre-emergence treatment 24 hr after weeds seeds sowing under green house conditions measured 15 days post compound treatment; assay type: functional; conditions: read-out: GI
Summary of the method: (§2)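 Pre-emergence spray applied 24 h after sowing weeds in pots in a greenhouse. Clay soil: pH 6.5, 1.6% organic matter, 37.3% clay, CEC 12.1 cmol/kg. Formulation: 100 g/L emulsified concentrate (DMF solvent, TW-80 emulsifier) diluted with water to 150 g ai/ha. Untreated and DMF-treated controls. Growth inhibition judged visually at 15 days: ++ >80%, + 50-80%, − <50%.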

Echinochloa crus-galli [3] = experiment: Herbicidal activity against Echinochloa crus-galli (barnyard grass) assessed as growth inhibition at 150 g ai/ha applied as pre-emergence treatment 24 hr after weeds seeds sowing under green house conditions measured 15 days post compound treatment; assay type: functional; conditions: read-out: GI; summary of the method: as §2
Digitaria sanguinalis [4] = experiment: Herbicidal activity against Digitaria sanguinalis (hairy crabgrass) assessed as growth inhibition at 150 g ai/ha applied as post-emergence treatment under green house conditions measured 15 days post compound treatment; assay type: functional; conditions: 360 h, read-out: GI
Summary of the method: (§3)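 Monocot weeds grown in pots in a greenhouse and sprayed post-emergence at the one-leaf stage. Clay soil: pH 6.5, 1.6% organic matter, 37.3% clay, CEC 12.1 cmol/kg. Formulation: 100 g/L emulsified concentrate (DMF, TW-80) diluted with water to 150 g ai/ha. Untreated and DMF controls included. Growth inhibition scored visually after 15 days: ++ >80%, + 50-80%, − <50%.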

Echinochloa crus-galli [5] = experiment: Herbicidal activity against Echinochloa crus-galli (barnyard grass) assessed as growth inhibition at 150 g ai/ha applied as post-emergence treatment under green house conditions measured 15 days post compound treatment; assay type: functional; conditions: 360 h, read-out: GI; summary of the method: as §3
Amaranthus retroflexus [6] = experiment: Herbicidal activity against Amaranthus retroflexus assessed as growth inhibition at 150 g ai/ha applied as pre-emergence treatment 24 hr after weeds seeds sowing under green house conditions measured 15 days post compound treatment; assay type: functional; conditions: read-out: GI; summary of the method: as §2
Amaranthus retroflexus [7] = experiment: Herbicidal activity against Amaranthus retroflexus assessed as growth inhibition at 150 g ai/ha applied as post-emergence treatment under green house conditions measured 15 days post compound treatment; assay type: functional; conditions: 360 h, read-out: GI; summary of the method: as §1
Chenopodium album [8] = experiment: Herbicidal activity against Chenopodium album assessed as growth inhibition at 150 g ai/ha applied as pre-emergence treatment 24 hr after weeds seeds sowing under green house conditions measured 15 days post compound treatment; assay type: functional; conditions: read-out: GI; summary of the method: as §2
Brassica juncea [9] = experiment: Herbicidal activity against Brassica juncea assessed as growth inhibition at 150 g ai/ha applied as post-emergence treatment under green house conditions measured 15 days post compound treatment; assay type: functional; conditions: 360 h, read-out: GI; summary of the method: as §1
Setaria viridis [10] = experiment: Herbicidal activity against Setaria viridis (green foxtail) assessed as growth inhibition at 150 g ai/ha applied as pre-emergence treatment 24 hr after weeds seeds sowing under green house conditions measured 15 days post compound treatment; assay type: functional; conditions: read-out: GI; summary of the method: as §2
Brassica juncea [11] = experiment: Herbicidal activity against Brassica juncea assessed as growth inhibition at 150 g ai/ha applied as pre-emergence treatment 24 hr after weeds seeds sowing under green house conditions measured 15 days post compound treatment; assay type: functional; conditions: read-out: GI; summary of the method: as §2
[12] = biological target: T1, Acetolactate synthase, chloroplastic (Arabidopsis thaliana, UniProt P17597); experiment: Inhibition of wild type Arabidopsis thaliana acetohydroxyacid synthase
T1 sequence (P17597 whole entry): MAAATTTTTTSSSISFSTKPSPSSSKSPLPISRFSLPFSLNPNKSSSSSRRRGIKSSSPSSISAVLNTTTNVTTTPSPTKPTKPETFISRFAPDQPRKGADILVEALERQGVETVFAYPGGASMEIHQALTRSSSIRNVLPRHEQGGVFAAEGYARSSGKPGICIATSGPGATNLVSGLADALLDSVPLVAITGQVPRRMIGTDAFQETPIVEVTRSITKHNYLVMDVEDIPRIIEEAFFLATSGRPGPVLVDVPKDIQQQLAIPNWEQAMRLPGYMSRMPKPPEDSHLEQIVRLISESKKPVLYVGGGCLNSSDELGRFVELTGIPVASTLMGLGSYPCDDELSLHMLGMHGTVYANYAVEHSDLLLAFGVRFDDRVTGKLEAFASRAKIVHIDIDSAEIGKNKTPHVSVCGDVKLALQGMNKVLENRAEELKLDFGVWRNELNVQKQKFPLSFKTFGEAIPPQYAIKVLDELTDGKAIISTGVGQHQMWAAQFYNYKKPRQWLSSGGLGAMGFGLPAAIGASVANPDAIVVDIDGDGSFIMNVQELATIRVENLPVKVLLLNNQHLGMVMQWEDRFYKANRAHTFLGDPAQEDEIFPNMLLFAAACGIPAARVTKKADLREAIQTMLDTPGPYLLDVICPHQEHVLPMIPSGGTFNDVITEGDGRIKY

Setaria viridis [13] = experiment: Herbicidal activity against Setaria viridis (green foxtail) assessed as growth inhibition at 150 g ai/ha applied as post-emergence treatment under green house conditions measured 15 days post compound treatment; assay type: functional; conditions: 360 h, read-out: GI; summary of the method: as §3

| SMILES | inhibition of growth at 150 g/ha (Chenopodium album [1]) [%] | inhibition of growth at 150 g/ha (Digitaria sanguinalis [2]) [%] | inhibition of growth at 150 g/ha (Echinochloa crus-galli [3]) [%] | inhibition of growth at 150 g/ha (Digitaria sanguinalis [4]) [%] | inhibition of growth at 150 g/ha (Echinochloa crus-galli [5]) [%] | inhibition of growth at 150 g/ha (Amaranthus retroflexus [6]) [%] | inhibition of growth at 150 g/ha (Amaranthus retroflexus [7]) [%] | inhibition of growth at 150 g/ha (Chenopodium album [8]) [%] | inhibition of growth at 150 g/ha (Brassica juncea [9]) [%] | inhibition of growth at 150 g/ha (Setaria viridis [10]) [%] | inhibition of growth at 150 g/ha (Brassica juncea [11]) [%] | Ki [12] [µM] | inhibition of growth at 150 g/ha (Setaria viridis [13]) [%] |
| --- | --- | --- | --- | --- | --- | --- | --- | --- | --- | --- | --- | --- | --- |
| COc1cc(OC)nc(Oc2cccc3c(C)nn(Cc4cccc(Br)c4)c(=O)c23)n1 | < 50 | < 50 | < 50 | 50 | 50 | < 50 | > 80 | < 50 | 50 | < 50 | < 50 | 759 | 50 |
| COc1cc(OC)nc(Oc2cccc3c(C)nn(Cc4ccccc4Br)c(=O)c23)n1 | < 50 | < 50 | < 50 | < 50 | < 50 | < 50 | < 50 | < 50 | < 50 | < 50 | < 50 | 362 | < 50 |
| COc1cc(OC)nc(Oc2cccc3c(C)nn(Cc4ccc(Br)cc4)c(=O)c23)n1 | < 50 | < 50 | < 50 | < 50 | < 50 | < 50 | < 50 | < 50 | < 50 | < 50 | < 50 | 310 | < 50 |
| COc1cc(OC)nc(Oc2cccc3c(C)nn(Cc4ccccc4)c(=O)c23)n1 | < 50 | < 50 | < 50 | < 50 | < 50 | < 50 | < 50 | < 50 | < 50 | < 50 | < 50 | 822 | < 50 |
| CCCCn1nc(C)c2cccc(Oc3nc(OC)cc(OC)n3)c2c1=O | > 80 | < 50 | < 50 | < 50 | 50 | < 50 | > 80 | < 50 | 50 | < 50 | < 50 | 441 | 50 |
| COc1cc(OC)nc(Oc2cccc3c(C)nn(Cc4ccc(C)cc4)c(=O)c23)n1 | < 50 | < 50 | < 50 | < 50 | < 50 | < 50 | < 50 | < 50 | < 50 | < 50 | < 50 | 637 | < 50 |
